Experimental data published in ChEMBL document CHEMBL2375274, “Exploration of the structure-activity relationship of a novel tetracyclic class of TSPO ligands-potential novel positron emitting tomography imaging agents” (Bioorg Med Chem Lett, 2013).

Tests used:
[1] = Metabolic stability in Wistar rat brain assessed as remaining parent compound after 30 mins by HPLC analysis; type: ADME, tissue-based; conditions: read-out: Stability
Method in brief: (§1)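 ¹⁸F-labelled compounds given to naïve Wistar rats (n = 1). Brain extracts were taken at 10, 30 and 60 min post-injection and analysed by HPLC. The read-out is % parent.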

[2] = Metabolic stability in Wistar rat brain assessed as remaining parent compound after 60 mins by HPLC analysis; type: ADME, tissue-based; conditions: read-out: Stability; method in brief: as §1
[3] = Metabolic stability in Wistar rat brain assessed as remaining parent compound after 10 mins by HPLC analysis; type: ADME, tissue-based; conditions: read-out: Stability; method in brief: as §1
Translocator protein = Translocator protein (Rattus norvegicus, UniProt P16257); test: Displacement of [3H]PK11195 from PBR receptor in Wistar rat heart homogenates; type: tissue-based
Chain of Translocator protein (P16257 whole entry, looked up): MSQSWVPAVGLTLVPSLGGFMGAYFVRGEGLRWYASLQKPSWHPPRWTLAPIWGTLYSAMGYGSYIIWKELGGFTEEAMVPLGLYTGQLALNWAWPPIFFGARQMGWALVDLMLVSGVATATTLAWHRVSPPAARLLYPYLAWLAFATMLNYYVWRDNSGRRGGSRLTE
Method in brief: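 Competition binding against [³H]PK11195 in homogenised rat heart tissue.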

[4] = Octanol-water partition coefficient, log P of the compound by reversed phase liquid chromatography; type: physicochemical
[5] = Ratio of drug uptake in Wistar rat brain to Wistar rat striatum after 30 mins; conditions: in vivo, 0.5 h
Striatum = test: Ratio of drug uptake in Wistar rat striatum after 2 mins to Wistar rat striatum after 30 mins; type: ADME, tissue-based; conditions: in vivo
Method in brief: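 Biodistribution of ¹⁸F-compounds in naïve Wistar rats (n = 3). Regional brain uptake was measured as % id/g at 2 and 30 min post-injection. Ratios were taken between regions, olfactory bulb:striatum at 30 min, and between times, 2:30 min.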

[6] = Metabolic stability in Wistar rat plasma after 15 mins by HPLC analysis; type: ADME, cell-free; conditions: read-out: Stability
Method in brief: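 Radiolabelled compound was incubated in plasma at 37 °C for 15 min. Chiral HPLC analysis then gave the percentage of the active enantiomer that remained.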

Q: With [3H]C([3H])([3H])N(C(=O)c1cc2ccccc2c(-c2ccccc2Cl)n1)C(C)CC (stereo not drawn) as the molecule, how does the remaining at 0.5 h [1] read?
A: 100%

Q: What about the remaining at 1 h [2] of the same molecule?
A: 100%

Q: And the remaining at 10 min [3]?
A: 100%

Q: With CCN(CCF)C(=O)c1sc2ccccc2c2nc3ccccc3c1-2 as the molecule, how does the Ki (Translocator protein) read?
A: 297 nM

Q: With CCN(CC)C(=O)C1Sc2ccccc2-c2c1c1ccccc1n2CCF (racemic) as the molecule, how does the logP [4] read?
A: 3.76

Q: What about the remaining at 0.5 h [1] of the same molecule?
A: 95%

Q: What about the Ratio [5] of the same molecule?
A: 1.42

Q: And the remaining at 10 min [3]?
A: 99%

Q: And the Ratio (Striatum)?
A: 2.16

Q: Which logP [4] does the source give for CCN(CC)C(=O)C1Sc2ccccc2-c2c1c1ccc(OC)cc1n2CCF (racemic) here?
A: 3.82

Q: What about the remaining at 0.5 h [1] of the same molecule?
A: 98%

Q: What about the remaining at 1 h [2] of the same molecule?
A: 98%

Q: What about the Ratio [5] of the same molecule?
A: 3.5

Q: And the remaining at 10 min [3]?
A: 99%

Q: And the Ki (Translocator protein)?
A: 0.4 nM

Q: And the Ratio (Striatum)?
A: 4.75

Q: Which logP [4] does the source give for CCN(CC)C(=O)C1(C)Sc2ccccc2-c2c1c1ccccc1n2CCF (racemic) here?
A: 4

Q: What about the Ratio [5] of the same molecule?
A: 0.88

Q: And the Ki (Translocator protein)?
A: 13.1 nM

Q: What about the Ratio (Striatum) of the same molecule?
A: 2.75

Q: Which logP [4] does the source give for CCN(CC)C(=O)C1Sc2ccccc2-c2c1c1cc(OC)ccc1n2CCF (racemic) here?
A: 3.77

Q: What about the remaining at 0.5 h [1] of the same molecule?
A: 97%

Q: And the remaining at 1 h [2]?
A: 96%

Q: What about the remaining at 10 min [3] of the same molecule?
A: 98%

Q: What about the Ratio (Striatum) of the same molecule?
A: 1.73

Q: Which Ki (Translocator protein) does the source give for CCN(CC)C(=O)CC1c2cc(OC)ccc2-c2c1c1ccccc1n2CCF (racemic) here?
A: 154 nM

Q: For CCN(CC)C(=O)C1c2ccccc2-c2[nH]c3ccccc3c21 (racemic), which Ratio [5] is on record?
A: 1

Q: And the Ki (Translocator protein)?
A: 0.8 nM

Q: What about the Ratio (Striatum) of the same molecule?
A: 5.8

Q: With CCN(CC)C(=O)C1Cc2ccccc2-c2c1c1ccccc1n2CCF (racemic) as the molecule, how does the logP [4] read?
A: 3.69

Q: What about the Ki (Translocator protein) of the same molecule?
A: 1.13 nM

Q: With CCN(CC)C(=O)C1(C)c2c(n(CCF)c3ccccc23)-c2ccccc2S1(=O)=O (racemic) as the molecule, how does the logP [4] read?
A: 3.1

Q: And the Ki (Translocator protein)?
A: 410 nM

Q: For CCN(CC)C(=O)C1c2c(n(CCF)c3ccccc23)-c2ccccc2S1(=O)=O (racemic), which logP [4] is on record?
A: 3

Q: What about the Ratio [5] of the same molecule?
A: 2.13

Q: What about the Ki (Translocator protein) of the same molecule?
A: 8.79 nM

Q: And the Ratio (Striatum)?
A: 1.75

Q: What does the source list for CCN(CC)C(=O)C1Sc2cc(N(CCF)C(C)=O)ccc2-c2c1c1ccccc1n2CCF (racemic)?
A: logP [4]: 3.13; Ki (Translocator protein): 1.35 nM

Q: Which logP [4] does the source give for CCN(CC)C(=O)C1Sc2cc(NC(C)=O)ccc2-c2c1c1ccccc1n2CCF (racemic) here?
A: 3.15

Q: What about the Ki (Translocator protein) of the same molecule?
A: 0.39 nM

Q: Which Ratio [5] does the source give for CCN(CC)C(=O)C1Sc2ccc(O)cc2-c2c1c1ccccc1n2CCF (racemic) here?
A: 1.25

Q: What about the Ki (Translocator protein) of the same molecule?
A: 0.55 nM

Q: What about the Ratio (Striatum) of the same molecule?
A: 0.75

Q: What does the source list for CCN(CC)C(=O)C1Sc2cc(O)ccc2-c2c1c1ccccc1n2CCF (racemic)?
A: logP [4]: 2.7; Ratio [5]: 1.44; Ki (Translocator protein): 0.33 nM; Ratio (Striatum): 1.11

Q: Which logP [4] does the source give for CCN(CC)C(=O)C1Sc2cc(F)ccc2-c2c1c1ccccc1n2CCF (racemic) here?
A: 3.87

Q: Which logP [4] does the source give for CCN(CC)C(=O)C1Sc2c(F)cccc2-c2c1c1ccccc1n2CCF (racemic) here?
A: 3.79

Q: Which logP [4] does the source give for CCN(CC)C(=O)C1Sc2ccc(F)cc2-c2c1c1ccccc1n2CCF (racemic) here?
A: 3.84

Q: What about the Ratio [5] of the same molecule?
A: 1.37

Q: And the Ki (Translocator protein)?
A: 0.39 nM

Q: And the Ratio (Striatum)?
A: 2.11

Q: Which logP [4] does the source give for CCN(CC)C(=O)C1Sc2c(OC)cccc2-c2c1c1ccccc1n2CCF (racemic) here?
A: 3.67

Q: What about the Ratio [5] of the same molecule?
A: 1.53

Q: And the Ki (Translocator protein)?
A: 0.33 nM

Q: What about the Ratio (Striatum) of the same molecule?
A: 1.07

Q: With CCN(CC)C(=O)C1Sc2cc(OC)ccc2-c2c1c1ccccc1n2CCF (racemic) as the molecule, how does the logP [4] read?
A: 3.91

Q: And the Ratio [5]?
A: 1.4

Q: And the Ki (Translocator protein)?
A: 0.3 nM

Q: What about the Ratio (Striatum) of the same molecule?
A: 1.17

Q: What does the source list for CCN(CC)C(=O)C1Sc2ccc(OC)cc2-c2c1c1ccccc1n2CCF (racemic)?
A: logP [4]: 3.65; Ratio [5]: 1.37; Ki (Translocator protein): 0.3 nM; Ratio (Striatum): 1.42

Q: For CCOc1ccc2c(c1)c1c(n2CCF)-c2ccccc2SC1C(=O)N(CC)CC (racemic), which logP [4] is on record?
A: 3.88

Q: What about the Ratio [5] of the same molecule?
A: 2.67

Q: What about the Ki (Translocator protein) of the same molecule?
A: 0.52 nM

Q: What about the Ratio (Striatum) of the same molecule?
A: 2.89

Q: Which logP [4] does the source give for CCN(CC)C(=O)C1Sc2cccc(OC)c2-c2c1c1ccccc1n2CCF (racemic) here?
A: 3.67

Q: What about the Ratio [5] of the same molecule?
A: 1.78

Q: And the Ki (Translocator protein)?
A: 1.07 nM

Q: What about the Ratio (Striatum) of the same molecule?
A: 3

Q: What does the source list for CCN(CC)C(=O)C1Sc2ccccc2-c2c1c1cc(C#N)ccc1n2CCF (racemic)?
A: logP [4]: 3.6; Ratio [5]: 1.93; Ki (Translocator protein): 0.19 nM; Ratio (Striatum): 2.23

Q: Which logP [4] does the source give for CCN(CC)C(=O)C1Sc2ccccc2-c2c1c1cc(OC(F)(F)F)ccc1n2CCF (racemic) here?
A: 4.03

Q: What about the Ratio [5] of the same molecule?
A: 1.46

Q: And the Ki (Translocator protein)?
A: 0.26 nM

Q: What about the Ratio (Striatum) of the same molecule?
A: 1.29

Q: With CCN(CC)C(=O)C1Sc2ccccc2-c2c1c1cc(C)ccc1n2CCF (racemic) as the molecule, how does the logP [4] read?
A: 3.96

Q: And the Ratio [5]?
A: 1.73

Q: And the Ki (Translocator protein)?
A: 0.34 nM

Q: And the Ratio (Striatum)?
A: 2

Q: For CCN(CC)C(=O)C1Sc2ccccc2-c2c1c1cc(Br)ccc1n2CCF (racemic), which logP [4] is on record?
A: 4.23

Q: What about the Ratio [5] of the same molecule?
A: 1.35

Q: And the Ki (Translocator protein)?
A: 0.47 nM

Q: And the Ratio (Striatum)?
A: 1.53

Q: Which results are given for CCN(CC)C(=O)C1Sc2ccccc2-c2c1c1cc(F)ccc1n2CCF (racemic)?
A: logP [4]: 3.85; Ratio [5]: 1.16; Ki (Translocator protein): 0.49 nM; Ratio (Striatum): 1.6

Q: Which Ki (Translocator protein) does the source give for CCN(CC)C(=O)C1Sc2ccccc2-c2[nH]c3ccc(NC(C)=O)cc3c21 (racemic) here?
A: 59.2 nM

Q: For CCN(CC)C(=O)C1Sc2ccccc2-c2c1c1cc(O)ccc1n2CCF (racemic), which logP [4] is on record?
A: 3.19

Q: And the Ratio [5]?
A: 1

Q: And the Ki (Translocator protein)?
A: 19 nM

Q: What about the Ratio (Striatum) of the same molecule?
A: 1.33

Q: With CCN(CC)C(=O)C1Sc2ccccc2-c2c1c1ccc(OC)nc1n2CCF (racemic) as the molecule, how does the logP [4] read?
A: 3.87

Q: What about the Ratio [5] of the same molecule?
A: 2.11

Q: What about the Ki (Translocator protein) of the same molecule?
A: 8.44 nM

Q: And the Ratio (Striatum)?
A: 4.67

Q: Which logP [4] does the source give for CCN(CC)C(=O)C1Sc2ccccc2-c2c1c1cccnc1n2CCF (racemic) here?
A: 3.12

Q: And the Ki (Translocator protein)?
A: 3.92 nM

Q: Which results are given for CCN(CC)C(=O)C1Sc2ccccc2-c2c1c1cc(Cl)ccc1n2CCF (racemic)?
A: logP [4]: 4.17; Ratio [5]: 1.57; Ki (Translocator protein): 0.23 nM; Ratio (Striatum): 1.29

Q: For CCN(CC)C(=O)C1Sc2ccccc2-c2c1c1cccc(OC)c1n2CCF (racemic), which logP [4] is on record?
A: 3.85

Q: And the Ratio [5]?
A: 2

Q: What about the Ki (Translocator protein) of the same molecule?
A: 0.93 nM

Q: What about the Ratio (Striatum) of the same molecule?
A: 5

Q: What does the source list for CCN(CC)C(=O)C1Sc2ccccc2-c2c1c1c(OC)cccc1n2CCF (racemic)?
A: Ratio [5]: 2.42; Ki (Translocator protein): 1.09 nM; Ratio (Striatum): 2

Q: Which Ki (Translocator protein) does the source give for CCN(CC)C(=O)C1Sc2ccccc2-c2[nH]c3ccccc3c21 (racemic) here?
A: 0.76 nM

Q: Which Ki (Translocator protein) does the source give for CCN(CC)C(=O)C1Sc2ccccc2-c2c1c1ccccc1n2Cc1cn(CCF)nn1 (racemic) here?
A: 63.6 nM

Q: With CCN(CC)C(=O)C1Sc2cc(OCCF)ccc2-c2c1c1ccccc1n2C (racemic) as the molecule, how does the Ki (Translocator protein) read?
A: 0.35 nM

Q: Which Ki (Translocator protein) does the source give for CCN(CC)C(=O)C1Sc2ccccc2-c2c1c1ccccc1n2CCCCF (racemic) here?
A: 0.52 nM

Q: For CCN(CC)C(=O)C1Sc2ccccc2-c2c1c1ccccc1n2CCCF (racemic), which Ki (Translocator protein) is on record?
A: 0.36 nM

Q: With CCN(CC)C(=O)C1Sc2ccccc2-c2c1c1ccccc1n2CCF (single isomer, unassigned; form 1) as the molecule, how does the Ki (Translocator protein) read?
A: 5.24 nM

Q: For CCN(CC)C(=O)C1(C)Sc2ccccc2-c2c1c1ccccc1n2CCF (single isomer, unassigned; form 1), which Ki (Translocator protein) is on record?
A: 30.2 nM

Q: Which Ki (Translocator protein) does the source give for CCN(CC)C(=O)C1Sc2ccccc2-c2c1c1cc(OC)ccc1n2CCF (single isomer, unassigned; form 1) here?
A: 1.17 nM

Q: With CCN(CC)C(=O)C1Sc2ccccc2-c2c1c1ccccc1n2CCF (single isomer, unassigned; form 2) as the molecule, how does the remaining at 0.25 h [6] read?
A: 83%

Q: And the Ki (Translocator protein)?
A: 0.22 nM

Q: Which Ki (Translocator protein) does the source give for CCN(CC)C(=O)C1(C)Sc2ccccc2-c2c1c1ccccc1n2CCF (single isomer, unassigned; form 2) here?
A: 16.8 nM

Q: Which Ki (Translocator protein) does the source give for CCN(CC)C(=O)C1Sc2ccccc2-c2c1c1cc(OC)ccc1n2CCF (single isomer, unassigned; form 2) here?
A: 0.29 nM
